Screens as filed in PubChem.
Compounds with a hit are over-represented: about 4.2% of the library has one in this group of screens.
GalR3 antag – GalR3 antagonists in HEK293 cells, primary screen, cell-based, fluorescence readout. Galanin receptor type 3 (Homo sapiens), O60755. HEK293 GalR3-CNG cAMP membrane potential fluorescence; galR3 body fused to GalR1 C-terminus. inhibition, % at 3 µM. hit rate 0.44% among 360,000;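 active = inhibition above the screen-wide average plus 3 SD, cut at about 13% in these data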;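 also: forskolin and galanin both at EC90 stimulate the cells; cAMP rise reported by CNG channel membrane potential dye signal; 0% = forskolin plus galanin with DMSO and 100% = forskolin alone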
Target sequence (O60755 1-299 limits assumed): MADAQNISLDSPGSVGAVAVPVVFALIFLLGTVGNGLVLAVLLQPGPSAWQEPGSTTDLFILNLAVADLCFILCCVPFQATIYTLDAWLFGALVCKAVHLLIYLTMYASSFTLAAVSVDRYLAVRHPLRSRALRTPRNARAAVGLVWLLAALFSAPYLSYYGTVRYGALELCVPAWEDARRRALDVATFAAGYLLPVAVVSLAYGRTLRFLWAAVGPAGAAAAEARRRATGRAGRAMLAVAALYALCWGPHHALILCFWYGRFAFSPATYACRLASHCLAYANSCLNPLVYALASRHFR
CHO parental Ca – ATP-evoked calcium signal inhibitors, parental CHO, primary screen, counter-screen for OX1R antagonist project, cell-based, fluorescence, Fluo-8 calcium dye; inhibition, % at 5.6 µM; AID 463079, 2010; parental CHO-K1, ATP-induced calcium, Fluo-8 fluorescence; hit rate 0.63% among 330,000;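 active = inhibition above that plate's mean sample inhibition plus 3 SD, cut at about 26% in these data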;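 also: 0% = ATP-challenged DMSO wells and 100% = DMSO wells without ATP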
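Test system: untransfected parental CHO cell line. Compound: one dose, 5.6 µM nominal. Detection: intracellular calcium via Fluo-8 no-wash fluorescent dye. Measure: % inhibition. Benchmarks: ATP-challenged DMSO wells low, unchallenged DMSO wells high.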
TAAR1 agonist – human TAAR1 agonists, primary screen, Fluo-8 calcium fluorescence, CHO RD-HGA16 cells; Trace amine-associated receptor 1 (Homo sapiens), Q96RJ0; vehicle wells 0%, saturating PEA agonist 100%; activation, % at 3 µM; hit rate 0.99% among 360,000; AID 624467, 2012;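 active = activation above the mean activation of all test compounds in the run plus 3 SD, cut at about 38% in these data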
Target sequence (Q96RJ0 whole entry, looked up): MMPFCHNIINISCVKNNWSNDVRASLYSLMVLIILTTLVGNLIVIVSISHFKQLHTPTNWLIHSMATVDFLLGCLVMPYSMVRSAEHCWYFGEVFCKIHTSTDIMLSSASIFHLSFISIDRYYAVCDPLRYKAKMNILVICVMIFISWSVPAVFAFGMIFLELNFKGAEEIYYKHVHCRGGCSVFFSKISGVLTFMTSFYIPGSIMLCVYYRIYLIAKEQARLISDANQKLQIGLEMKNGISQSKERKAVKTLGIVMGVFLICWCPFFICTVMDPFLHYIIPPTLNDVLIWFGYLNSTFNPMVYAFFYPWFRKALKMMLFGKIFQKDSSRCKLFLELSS
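Repeats: no replicates (n 1) | Material: CHO-derived RD-HGA16 cells with stable Gα16 and human TAAR1 | Technique: Kinetic Fluo-8 calcium fluorescence | Schedule: 17-24 h seeding, 75 min 37 °C dye, 30 min RT | Evaluation: % activation from peak over basal fluorescence ratio, DMSO-to-PEA scaled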
OX1R antag-1 – antagonists of human orexin 1 receptor (OX1R); inhibition, % at 6.6 µM; OX1R-expressing cells, FRET antagonist read-out; Orexin/Hypocretin receptor type 1 (Homo sapiens), O43613; hit rate 1.8% among 330,000; in the data active = inhibition mostly above about 38%, no sharp cut-off; inactive = mostly below about 40%;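 also: 0% = agonist challenge alone and 100% = reference antagonist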
OX1R antag-2 – OX1R (HCRTR1) antagonists, primary screen, fluorescence, CHO/OX1R cells, Fluo-8 calcium, orexin A | Fluo-8 calcium fluorescence | inhibition, % at 5 µM | hit rate 0.43% among 330,000 | AID 434989, 2010;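 active = inhibition above its plate's threshold, mean inhibition of all tested compounds on the plate plus 3 SD, cut at about 37% in these data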;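 also: 0% = orexin A challenge wells and 100% = SB-334867-A antagonist wells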
TAAR1 antagonist – human TAAR1 antagonists, primary screen, Fluo-8 calcium fluorescence, CHO RD-HGA16 cells; antagonist; inhibition, % at 3 µM; hit rate 1.5% among 360,000;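 active = inhibition above a per-plate cutoff, the mean inhibition of test compounds on that plate plus 3 SD, cut at about 49% in these data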;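 also: 0% = DMSO plus EC80 beta-PEA response and 100% = DMSO alone without agonist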
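Assay system: RD-HGA16 CHO cells with stable hTAAR1 and Gα16 / Reagent: EC80 β-phenethylamine stimulus / Doses: 3 µM, single point / Timing: dye loading 75 min at 37 °C, then 30 min room temperature / Measured by: Fluo-8 intracellular calcium dye fluorescence, real-time kinetic reads / Controls: vehicle wells and EC80 agonist wells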
nonsel antag count – nonselective antagonists in TAAR1 counter-screen cells, counter-screen for hTAAR1 antagonist project, cell-based, fluorescence, calcium. AID 651780, 2012. hit rate 77% among 2,400. shares compounds with TAAR1 antagonist. counterscreen cell line, antagonist mode. inhibition, % at 3 µM; in the data active = inhibition above about 22%;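 also: CHO-Ga16 host cells stimulated with ATP at an EC80 level; 0% = agonist EC80 plus vehicle and 100% = vehicle without agonist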
TAAR1 antag conf – human TAAR1 antagonists, retest of hits, confirmation, cell-based, fluorescence; shares compounds with TAAR1 antagonist; TAAR1-expressing cells, fluorescence antagonist read-out; inhibition, % at 3 µM; hit rate 40% among 2,400; AID 651785, 2012; in the data active = inhibition above about 49%;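 also: CHO-Ga16 host cells challenged with agonist PEA near its EC80; 0% = agonist at EC80 plus vehicle and 100% = vehicle with no agonist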
Ga16 ag counter – calcium activation in Ga16-expressing cells, counter-screen for TAAR1 antagonist project, cell-based, fluorescence; shares compounds with TAAR1 antagonist; agonist counterscreen; activation, % at 3 µM; hit rate 18% among 2,400; AID 651953, 2012; in the data active = activation above about 12%;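 also: 0% = vehicle wells and 100% = saturating stimulus response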
TAAR1 ag count – TAAR1 activation by candidate antagonists – cell-based, fluorescence, counter-screen for TAAR1 antagonist project | hTAAR1 cell line, agonist mode | hit rate 2% among 2,400 | shares compounds with TAAR1 antagonist | activation, % at 3 µM; in the data active = activation above about 37%;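 also: CHO cells stably expressing TAAR1 with calcium dye readout; 0% = DMSO vehicle and 100% = full agonist response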
* hit, by the source's call.

Results for OC1(c2cccc(C(F)(F)F)c2)CCN(c2ccc(-c3ccccc3)nn2)CC1 ?
GalR3 antag: -5; CHO parental Ca: -5; TAAR1 agonist: 10; OX1R antag-1: 15; OX1R antag-2: -13; TAAR1 antagonist: 75*; nonsel antag count: 19; TAAR1 antag conf: 39; Ga16 ag counter: 4; TAAR1 ag count: -1

Results for COc1cc(C(=O)OCCc2cc3ccccc3c(=O)o2)cc(OC)c1OC ?
GalR3 antag: 2; CHO parental Ca: -23; TAAR1 agonist: 9; OX1R antag-1: 14; OX1R antag-2: 7; TAAR1 antagonist: 65*; nonsel antag count: 27*; TAAR1 antag conf: 39; Ga16 ag counter: 8; TAAR1 ag count: 5

Results for CCN(Cc1ccccc1)c1ccc(/C=N/NC(=S)NC(C)C)cc1 ?
GalR3 antag: -7; CHO parental Ca: -32; TAAR1 agonist: 2; OX1R antag-1: 13; OX1R antag-2: -42; TAAR1 antagonist: 50*; nonsel antag count: 3; TAAR1 antag conf: 11; Ga16 ag counter: 3; TAAR1 ag count: 9

What do the screens show for `CC(=O)c1ccc(N2CCN(C(=O)c3cc(-c4cccnc4)nc4ccc(Br)cc34)CC2)cc1`?
GalR3 antag: -1; CHO parental Ca: -10; TAAR1 agonist: 25; OX1R antag-1: 5; OX1R antag-2: -9; TAAR1 antagonist: 76*; nonsel antag count: 27*; TAAR1 antag conf: 49*; Ga16 ag counter: 13*; TAAR1 ag count: 21

How did CCOC(=O)Cc1csc(/N=C/c2c(O)n(-c3ccccc3C(F)(F)F)c(=O)c3ccccc23)n1 do in these assays?
GalR3 antag: 2; CHO parental Ca: -21; TAAR1 agonist: 16; OX1R antag-1: 15; OX1R antag-2: -43; TAAR1 antagonist: 75*; nonsel antag count: 34*; TAAR1 antag conf: 56*; Ga16 ag counter: 9; TAAR1 ag count: 9

Results for CCc1ccc(C(C(=O)NCc2ccc(OC)cc2)N(CCOC)C(=O)Cc2cccs2)cc1 (stereo not drawn) ?
GalR3 antag: -10; CHO parental Ca: -14; TAAR1 agonist: 19; OX1R antag-1: 8; OX1R antag-2: -17; TAAR1 antagonist: 73*; nonsel antag count: 29*; TAAR1 antag conf: 53*; Ga16 ag counter: 9; TAAR1 ag count: 8

What do the screens show for `CC1=CC(C)C2(COC(=O)Nc3ccccc3)COC(C)C1C2C` (stereo not drawn)?
GalR3 antag: -8; CHO parental Ca: -24; TAAR1 agonist: 6; OX1R antag-1: 33; OX1R antag-2: 3; TAAR1 antagonist: 22

How did CCCc1nnc(NC(=O)CCC(=O)Nc2ccc(Cl)cc2)s1 do in these assays?
GalR3 antag: -9; CHO parental Ca: -6; TAAR1 agonist: 4; OX1R antag-1: 5; OX1R antag-2: -26; TAAR1 antagonist: -8

Results for COC(=O)c1ccccc1-c1ccc(/C=N/Nc2nc(N3CCCC3)nc(N3CCCC3)n2)o1 ?
GalR3 antag: -3; CHO parental Ca: -29; TAAR1 agonist: 10; OX1R antag-1: 27; OX1R antag-2: -25; TAAR1 antagonist: 69*; nonsel antag count: 17; TAAR1 antag conf: 38; Ga16 ag counter: 4; TAAR1 ag count: 2

Results for [2H]c1c([2H])c([2H])c(-c2nc(N3CCCCCC3)sc2C(=O)c2ccccc2)c([2H])c1[2H] ?
GalR3 antag: -1; CHO parental Ca: -11; TAAR1 agonist: 15; OX1R antag-1: 11; OX1R antag-2: 0; TAAR1 antagonist: 62*; nonsel antag count: 11; TAAR1 antag conf: 16; Ga16 ag counter: 0; TAAR1 ag count: 1

How did CCC1=NN2C(=N)/C(=C\c3cccn3-c3cccc(Cl)c3)C(=O)N=C2S1 do in these assays?
GalR3 antag: -5; CHO parental Ca: -12; TAAR1 agonist: 22; OX1R antag-1: 17; OX1R antag-2: -18; TAAR1 antagonist: 5

Results for COc1cccc(OCCn2cc(C(=O)c3ccco3)c3ccccc32)c1 ?
GalR3 antag: -4; CHO parental Ca: 26; TAAR1 agonist: 8; OX1R antag-1: 17; OX1R antag-2: 46*; TAAR1 antagonist: 70*; nonsel antag count: 22*; TAAR1 antag conf: 46; Ga16 ag counter: 5; TAAR1 ag count: 7

How did CCOC(=O)c1sc(NC(=O)CSc2nc(C)cc(C)n2)c(C#N)c1C do in these assays?
GalR3 antag: -3; CHO parental Ca: -10; TAAR1 agonist: 16; OX1R antag-1: 11; OX1R antag-2: -11; TAAR1 antagonist: 35

Results for O=C(Nc1cccc(Cl)c1)c1nc[nH]c1C(=O)NCCCNC(=O)c1[nH]cnc1C(=O)Nc1cccc(Cl)c1 ?
GalR3 antag: 2; CHO parental Ca: -7; TAAR1 agonist: 4; OX1R antag-1: 1; OX1R antag-2: 5; TAAR1 antagonist: 20

What do the screens show for `COc1ccc(Nc2ncc(C(=O)N3CCN(c4ccc(F)cc4)CC3)c3ccccc23)cc1`?
GalR3 antag: -3; CHO parental Ca: 10; TAAR1 agonist: 25; OX1R antag-1: 12; OX1R antag-2: 11; TAAR1 antagonist: 55*; nonsel antag count: 37*; TAAR1 antag conf: 54*; Ga16 ag counter: 11; TAAR1 ag count: 8

What do the screens show for `Cn1cccc1/C=N\NC(=O)C1COc2ccc(C(C)(C)C)cc2O1` (stereo not drawn)?
GalR3 antag: 3; CHO parental Ca: -15; TAAR1 agonist: 0; OX1R antag-1: 8; OX1R antag-2: -3; TAAR1 antagonist: 51*; nonsel antag count: 25*; TAAR1 antag conf: 39; Ga16 ag counter: 7; TAAR1 ag count: 1
